# How the values were obtained:
# Rattus norvegicus [1] = assay: Dose required to decrease heart rate after iv injection to spinal rats; type: functional
# How it was run: (§1)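 Male Chbb:THOM rats, 200–250 g, under pentobarbital sodium 50 mg/kg ip, atropine sulfate 1 mg/kg sc, trachea cannulated. Medulla cut at C1, brain destroyed, artificially ventilated. Jugular iv injections given cumulatively, dose doubled every 2 min, 3 doses per animal, top cumulative dose 10 mg/kg. ECG-triggered tachograph heart rate. D150 (dose lowering rate 150 beats/min) read graphically from log dose–response curves; n = 6 rats.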
# [2] = Dissociation constant (pKa); type: physicochemical
# Rattus norvegicus [3] = species on record: Rattus norvegicus; assay: Evaluated for decreased heart rate in spinal rats, relative activity was determined; type: functional; how it was run: as §1
# [4] = Partition coefficient (logD7.4); settings: octanol/water, pH 7.4
# [5] = Ratio of contractility to atrial rate in isolated guinea pig atria; type: functional, Cardiac atrium
# How it was run: (§2)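 Ratios of EC30 values from isolated guinea pig atria. Atrial rate was measured in spontaneously beating atria at 37 °C after at least 30 min of equilibration, until rate varied by no more than 5 beats/min. Contractility was measured in left atria driven at 2.5 Hz, 30 °C. Maximal driving frequency was found by stepwise pacing. Compound was added cumulatively, concentration doubled every 10 min.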
# Cavia porcellus [6] = species on record: Cavia porcellus; assay: Evaluated for decrease in spontaneous frequency of atrial rate in isolated guinea pig atria; type: functional; settings: Cardiac atrium
# How it was run: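 Atria dissected from guinea pigs of various breeds (300–500 g, either sex) and suspended in modified Tyrode's solution gassed with 98% O2/2% CO2, resting tension 1 g. Spontaneously beating atria at 37 °C, equilibrated at least 30 min until rate stable within 5 beats/min. Drug added cumulatively, concentration doubled every 10 min. EC30 = concentration reducing predrug rate by 30%, read from curves.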
# Cavia porcellus [7] = species on record: Cavia porcellus; assay: Evaluated for decrease in maximal driving frequency in isolated guinea pig atria; type: functional
# How it was run: (§3)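 Guinea pig left atria in modified Tyrode's gassed 98% O2/2% CO2, 1 g resting tension, driven with 1 ms pulses at 3× threshold. Runs separated by 5 min at 0.5 Hz. Control is the mean of 3 predrug runs; the value is the mean of runs at 5 and 10 min after each cumulative addition, concentration doubled every 10 min. EC30 read from curves.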
# Cavia porcellus [8] = species on record: Cavia porcellus; assay: Evaluated for decrease in contractility in isolated guinea pig atria; type: functional
# How it was run: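 Electrically driven left guinea pig atria (300–500 g, either sex) in modified Tyrode's gassed 98% O2/2% CO2, 30 °C, 1 g resting tension. Stimulation 3 ms rectangular pulses at 1.5× threshold, 2.5 Hz, after 20 min equilibration. Isometric force in grams. Concentrations added cumulatively, doubled every 10 min, one atrium per experiment. EC30 (30% fall from predrug value) read from curves.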
# Cavia porcellus [9] = species on record: Cavia porcellus; assay: Evaluated for increase in maximal driving frequency in isolated guinea pig atria; type: functional; how it was run: as §3
# [10] = EC30 ratio of contractility to atrial rate in isolated guinea pig atria; type: functional, Cardiac atrium; how it was run: as §2
# [11] = EC30 ratio of maximal driving frequency to atrial rate in isolated guinea pig atria; type: functional, Cardiac atrium; how it was run: as §2
Structure (SMILES),D150 (Rattus norvegicus [1]),pKa [2],Relative activity (Rattus norvegicus [3]),logD [4],Ratio [5],EC30 (Cavia porcellus [6]),EC30 (Cavia porcellus [7]),EC30 (Cavia porcellus [8]),EC30 (Cavia porcellus [9]),Ratio [10],Ratio [11]
Clc1cccc(Br)c1N(CC1CC1)C1=NCCN1,0.42 mg/kg,10.8,1.48,-0.79,,,,,,,
Brc1cccc(Br)c1N(CC1CC1)C1=NCCCN1,1.1 mg/kg,12.4,0.56,-1.03,,,,,,,
Brc1cccc(N(CC2CC2)C2=NCCN2)c1Br,7.5 mg/kg,11.1,0.083,-0.41,,,,,,,
Brc1ccc(Br)c(N(CC2CC2)C2=NCCN2)c1,5 mg/kg,11,0.12,-0.52,,,,,,,
Brc1cccc(Br)c1N(CC1CCC1)C1=NCCN1,1.2 mg/kg,10.9,0.52,-0.06,,,,,,,
C=C(C)CN(C1=NCCN1)c1c(Br)cccc1Br,2.1 mg/kg,10.7,0.3,-0.66,,,,,,,
C=CCN(C1=NCCN1)c1c(Br)cccc1Br,1.5 mg/kg,10.7,0.41,-0.75,,,,,,,
COc1ccc(CCN(C)CCCC(C#N)(c2ccc(OC)c(OC)c2)C(C)C)cc1OC (stereo not given),,,,,1.2,0.2 µg/mL,6.5 µg/mL,0.24 µg/mL,,,
Clc1cccc(Cl)c1N(CC1CC1)C1=NCCN1,0.65 mg/kg,10.9,0.95,-0.92,,,,,,,
CC(C)CCN(C1=NCCN1)c1c(Br)cccc1Br,1.3 mg/kg,10.9,0.48,0.16,,,,,,,
Cc1cccc(Cl)c1N(CC1CC1)C1=NCCN1,1.85 mg/kg,11.3,0.34,-0.99,,,,,,,
CCN(C1=NCCN1)c1c(Br)cccc1Br,0.75 mg/kg,11.1,0.83,-1.01,,,,,,,
Brc1cccc(Br)c1N(CC1CCCCC1)C1=NCCN1,6.5 mg/kg,11.2,0.095,0.27,,,,,,,
N=C(N)N(CC1CC1)c1c(Br)cccc1Br,>10 mg/kg,11.9,<0.062,-0.63,,,,,,,
C[N+](C)(C)CCOC(N)=O.[Cl-] [CARBACHOL],,,,,0.22,0.029 µg/mL,,0.0065 µg/mL,0.09 µg/mL,,
CC(C)=CCN(C1=NCCN1)c1c(Br)cccc1Br,3.5 mg/kg,10.8,0.18,-0.14,,,,,,,
C=C(C)CCN(C1=NCCN1)c1c(Br)cccc1Br,1.03 mg/kg,10.9,0.6,0.02,,,,,,,
CCCN(C1=NCCN1)c1c(Br)cccc1Br,0.65 mg/kg,11,0.95,-0.55,,,,,,,
Brc1ccc(N(CC2CC2)C2=NCCN2)cc1Br,>>10 mg kg-1,,<<0.062,,,,,,,,
CC(C)CN(C1=NCCN1)c1c(Br)cccc1Br,1.35 mg/kg,11,0.46,-0.64,,,,,,,
CCCCCN(C1=NCCN1)c1c(Br)cccc1Br,1.6 mg/kg,11,0.39,0.32,,,,,,,

Structure (SMILES),D150 (Rattus norvegicus [1]),pKa [2],Relative activity (Rattus norvegicus [3]),logD [4],Ratio [5],EC30 (Cavia porcellus [6]),EC30 (Cavia porcellus [7]),EC30 (Cavia porcellus [8]),EC30 (Cavia porcellus [9]),Ratio [10],Ratio [11]
Brc1cccc(Br)c1N(C1=NCCN1)C1CCCC1,1 mg/kg,11.2,0.62,-0.29,,,,,,,
Fc1cccc(C(F)(F)F)c1N(CC1CC1)C1=NCCN1,1.8 mg/kg,10.7,0.34,-0.95,,,,,,,
Brc1ccccc1N(CC1CC1)C1=NCCN1,4.4 mg/kg,11.2,0.14,-1.3,,,,,,,
Fc1cccc(Br)c1N(CC1CC1)C1=NCCN1,1.5 mg/kg,10.7,0.41,-1.03,,,,,,,
Fc1cccc(F)c1N(CC1CC1)C1=NCCN1,4.8 mg/kg,10.3,0.13,-1.41,,,,,,,
Brc1cccc(Br)c1N(Cc1ccccc1)C1=NCCN1,2.5 mg/kg,10.4,0.25,-0.05,,,,,,,
CC(C)N(C1=NCCN1)c1c(Br)cccc1Br,2.3 mg/kg,11.2,0.27,-0.82,,,,,,,
Brc1cccc(Br)c1N(Cc1cccs1)C1=NCCN1,1.9 mg/kg,10.5,0.33,-0.1,,,,,,,
C=C[C@H]1CN2CC[C@H]1C[C@@H]2[C@@H](O)c1ccnc2ccc(OC)cc12 [QUINIDINE],,,,,,7.2 µg/mL,6.5 µg/mL,62 µg/mL,,8.6,0.9
Brc1ccc(N(CC2CC2)C2=NCCN2)c(Br)c1,10 mg/kg,11.2,0.062,-0.31,,,,,,,
Brc1cccc(Br)c1N(C1=NCCN1)C1CCCCC1,2.6 mg/kg,11.3,0.24,0.14,,,,,,,
CCCCN(C1=NCCN1)c1c(Br)cccc1Br,1.35 mg/kg,11,0.46,-2.5,,,,,,,
CN(C1=NCCN1)c1c(Br)cccc1Br,1.4 mg/kg,10.7,,,,,,,,,
Brc1cccc(Br)c1N(CC1CC1)C1=NCCN1,0.62 mg/kg,10.9,1,-1.12,,0.65 µg/mL,12 µg/mL,95 µg/mL,,146,18
C#CCN(C1=NCCN1)c1c(Br)cccc1Br,1.25 mg/kg,10.1,0.5,-0.18,,,,,,,
Brc1cccc(Br)c1N(CC1CCCC1)C1=NCCN1,1.3 mg/kg,10.9,0.48,0.32,,,,,,,
Fc1cccc(Cl)c1N(CC1CC1)C1=NCCN1,0.74 mg/kg,10.8,0.84,-0.98,,,,,,,
C=CCN(C1=NCCN1)c1c(Cl)cccc1Cl [ALINIDINE],2.5 mg/kg,10.4,0.25,-1.66,,,,,,,
C/C=C/CN(C1=NCCN1)c1c(Br)cccc1Br,0.7 mg/kg,11,0.88,-0.49,,,,,,,
Brc1cccc(Br)c1N(Cc1ccco1)C1=NCCN1,2.8 mg/kg,10.5,0.22,-0.52,,,,,,,
C=CCCN(C1=NCCN1)c1c(Br)cccc1Br,1 mg/kg,11.2,0.62,-0.63,,,,,,,
